“Also recorded” adds a separate entry of the source. Marks after values point to notes of the source that are not given here.
Columns and labels:
Assay type in all cases: in vivo, human
plasma arginine = test: Pharmacodynamics: plasma arginine concentration by LC-MS/MS; conditions: monotherapy / INCB001158 overall
[1] = INCB001158 plasma pharmacokinetics; conditions: for Cmax: Cmax (mean±SD); for half-life: t1/2 (mean±SD)
[2] = tested on: advanced or metastatic solid tumours; test: Antitumour activity per RECIST v1.1
Method in brief: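 Part 1a monotherapy dose escalation used a standard 3+3 design, with 8 dose levels from 50 mg to 1000 mg. The test compound was given orally twice daily as tablet or capsule on days 1–28 of 28-day cycles. BOR, ORR and PFS followed RECIST v1.1, with confirmed responses unless stated otherwise. Response-evaluable patients had ≥1 dose, a baseline scan and ≥1 postbaseline scan, or qualifying discontinuation.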

[3] = human, plasma, oral, 50 mg, Part 1a C1D1 single dose 50 mg (n=8)
[4] = human, plasma, oral, 75 mg, Part 1a C1D1 single dose 75 mg (n=7)
[5] = monotherapy dose escalation Part 1a total (n=25)
[6] = monotherapy dose escalation Part 1a total (n=30)
[7] = monotherapy dose expansion Part 2 total (n=73)
[8] = monotherapy dose expansion Part 2 total (n=77)

With `C[C@H](N)C(=O)N1C[C@H](CCCB(O)O)[C@](N)(C(=O)O)C1` [INCB001158] the “plasma arginine change on treatment” value (plasma arginine) was “dose-dependently increased; also recorded: dose-dependent increase in plasma arginine”, the “dose proportionality of plasma exposure (Cmax, AUC)” value ([1]; after multiple oral administrations, 50 mg to 150 mg two times per day) was “increased approximately dose proportionally” and the AUC(0-inf) ([1]; human, plasma, oral, 50 mg) was 8860 ± 3810 ng·h/mL. For the same compound, the Cmax [1, 3] was 795 ± 259 ng/mL, the half-life [1, 3] was 5.5 ± 1.4 h and the Cmax [1, 4] was 1350 ± 379 ng/mL. For the same compound, the half-life [1, 4] was 5.3 ± 1 h, the “time to steady state” value ([1]; monotherapy, from predose PK samples) was < 1 week and the confirmed partial response ([2]; monotherapy 100 mg two times per day, Part 2 (n=73), one patient, urothelial cancer) was 1.4%. For the same compound, the objective response ([2]; monotherapy dose escalation Part 1a (n=25)) was “No patient in the monotherapy cohort had an objective response”, the “BOR of stable disease” value ([2]; monotherapy dose escalation Part 1a (n=25), five patients) was 20.0% and the “BOR: CR” value [2, 5] was 0 n (%). The “BOR: NE” value [2, 5] was 1 (4.0) n (%), the “BOR: PD” value [2, 5] was 19 (76.0) n (%) and the “BOR: PR” value [2, 5] was 0 n (%). For the same compound, the “BOR: SD” value [2, 5] was 5 (20.0) n (%), the ORR [2, 5] was 0 (0 to 13.7) n (%) (95% CI) and the PFS events [2, 6] was 21 (70.0) n (%). For the same compound, the “PFS, median (95% CI)” value [2, 6] was 1.8 (1.8 to 1.9) mo, the “BOR: CR” value [2, 7] was 0 n (%) and the “BOR: Missing” value [2, 7] was 10 (13.7) n (%). The “BOR: NE” value [2, 7] was 3 (4.1) n (%), the “BOR: PD” value [2, 7] was 37 (50.7) n (%) and the “BOR: SD” value [2, 7] was 22 (30.1) n (%). The ORR [2, 7] was 1 (1.4) (0 to 7.4) n (%) (95% CI), the “BOR: PR” value ([2]; monotherapy dose expansion Part 2 total (n=73), well-differentiated urothelial cancer) was 1 (1.4)† n (%) and the PFS events [2, 8] was 58 (75.3) n (%). The “PFS, median (95% CI)” value [2, 8] was 1.9 (1.8 to 2.1) mo.
